Test results reported in paper PMC3130141 (Archives of Drug Information, 2011).

What was measured:
[1] = tested on: Japanese patients with advanced solid tumors; assay: Adverse events by CTCAE version 3.0, Phase I dose-escalation study; format: in vivo, human
[2] = tested on: Japanese patients with advanced solid tumors; assay: Dose-limiting toxicities and maximum tolerated dose during cycle 1; format: in vivo, human; settings: dose escalation halted at 25 mg
Summary of the method: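 Open-label dose escalation in sequential cohorts at 10, 15, 20 or 25 mg, given as a 1-h iv infusion on days 1, 8 and 15 of 28-day cycles. DLT: grade 3/4 hemolysis, grade 4 hematologic toxicity, febrile grade 3/4 neutropenia, prolonged diarrhea or vomiting, or other grade 3/4 non-hematologic toxicity (CTCAE v3.0). MTD: highest dose with ≤1 of 6 evaluable patients having a cycle 1 DLT.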

[3] = tested on: Japanese patients with advanced solid tumors; assay: Efficacy: overall best response by RECIST version 1.0; format: in vivo, human
Summary of the method: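 Investigator-assessed overall best response by RECIST v1.0, with baseline imaging within 28 days before first dose. Re-imaging was on day 29 of cycles 1 and 2 and of subsequent odd-numbered cycles. […] Dosing was a 1-h iv infusion on days 1, 8 and 15 of 28-day cycles (10–25 mg cohorts). Results were summarized descriptively by dose group.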

[4] = tested on: Western patients with solid tumors; settings: cited from earlier work
[5] = all doses 10-25 mg, 18 patients

Cc1ccc(C(=O)N(CCCN)C(c2nc3snc(C)c3c(=O)n2Cc2ccccc2)C(C)C)cc1 (centres unmarked) [AZD4877]
Anorexia, patients with CTCAE grade ≥3 event ([1]; 10 mg (N = 3)): 0 N (%) | Any grade ≥3 event, patients with CTCAE grade ≥3 event ([1]; 10 mg (N = 3)): 0 N (%) | Constipation, CTCAE any grade, patients with AEs ([1]; 10 mg (N = 3)): 1 (33) N (%) | Constipation, patients with CTCAE grade ≥3 event ([1]; 10 mg (N = 3)): 0 N (%) | Diarrhea, CTCAE any grade, patients with AEs ([1]; 10 mg (N = 3)): 2 (67) N (%) | Dizziness, CTCAE any grade, patients with AEs ([1]; 10 mg (N = 3)): 2 (67) N (%) | Fatigue, CTCAE any grade, patients with AEs ([1]; 10 mg (N = 3)): 1 (33) N (%) | Fatigue, patients with CTCAE grade ≥3 event ([1]; 10 mg (N = 3)): 0 N (%) | Febrile neutropenia, patients with CTCAE grade ≥3 event ([1]; 10 mg (N = 3)): 0 N (%) | Insomnia, CTCAE any grade, patients with AEs ([1]; 10 mg (N = 3)): 1 (33) N (%) | Nasopharyngitis, CTCAE any grade, patients with AEs ([1]; 10 mg (N = 3)): 0 N (%) | Nausea, CTCAE any grade, patients with AEs ([1]; 10 mg (N = 3)): 2 (67) N (%) | Neutropenia, patients with CTCAE grade ≥3 event ([1]; 10 mg (N = 3)): 0 N (%) | Pyrexia, CTCAE any grade, patients with AEs ([1]; 10 mg (N = 3)): 0 N (%) | Rash, CTCAE any grade, patients with AEs ([1]; 10 mg (N = 3)): 0 N (%) | Urinary tract infection, patients with CTCAE grade ≥3 event ([1]; 10 mg (N = 3)): 0 N (%) | Anorexia, patients with CTCAE grade ≥3 event ([1]; 15 mg (N = 3)): 0 N (%) | Any grade ≥3 event, patients with CTCAE grade ≥3 event ([1]; 15 mg (N = 3)): 0 N (%) | Constipation, CTCAE any grade, patients with AEs ([1]; 15 mg (N = 3)): 0 N (%) | Constipation, patients with CTCAE grade ≥3 event ([1]; 15 mg (N = 3)): 0 N (%) | Diarrhea, CTCAE any grade, patients with AEs ([1]; 15 mg (N = 3)): 1 (33) N (%) | Dizziness, CTCAE any grade, patients with AEs ([1]; 15 mg (N = 3)): 0 N (%) | Fatigue, CTCAE any grade, patients with AEs ([1]; 15 mg (N = 3)): 1 (33) N (%) | Fatigue, patients with CTCAE grade ≥3 event ([1]; 15 mg (N = 3)): 0 N (%) | Febrile neutropenia, patients with CTCAE grade ≥3 event ([1]; 15 mg (N = 3)): 0 N (%) | Insomnia, CTCAE any grade, patients with AEs ([1]; 15 mg (N = 3)): 0 N (%) | Nasopharyngitis, CTCAE any grade, patients with AEs ([1]; 15 mg (N = 3)): 0 N (%) | Nausea, CTCAE any grade, patients with AEs ([1]; 15 mg (N = 3)): 1 (33) N (%) | Neutropenia, patients with CTCAE grade ≥3 event ([1]; 15 mg (N = 3)): 0 N (%) | Pyrexia, CTCAE any grade, patients with AEs ([1]; 15 mg (N = 3)): 3 (100) N (%) | Rash, CTCAE any grade, patients with AEs ([1]; 15 mg (N = 3)): 3 (100) N (%) | Urinary tract infection, patients with CTCAE grade ≥3 event ([1]; 15 mg (N = 3)): 0 N (%) | Anorexia, patients with CTCAE grade ≥3 event ([1]; 20 mg (N = 6)): 0 N (%) | Any grade ≥3 event, patients with CTCAE grade ≥3 event ([1]; 20 mg (N = 6)): 1 (17) N (%) | Constipation, CTCAE any grade, patients with AEs ([1]; 20 mg (N = 6)): 1 (17) N (%) | Constipation, patients with CTCAE grade ≥3 event ([1]; 20 mg (N = 6)): 0 N (%) | Diarrhea, CTCAE any grade, patients with AEs ([1]; 20 mg (N = 6)): 0 N (%) | Dizziness, CTCAE any grade, patients with AEs ([1]; 20 mg (N = 6)): 3 (50) N (%) | Fatigue, CTCAE any grade, patients with AEs ([1]; 20 mg (N = 6)): 2 (33) N (%) | Fatigue, patients with CTCAE grade ≥3 event ([1]; 20 mg (N = 6)): 0 N (%) | Febrile neutropenia, patients with CTCAE grade ≥3 event ([1]; 20 mg (N = 6)): 0 N (%) | Insomnia, CTCAE any grade, patients with AEs ([1]; 20 mg (N = 6)): 2 (33) N (%) | Nasopharyngitis, CTCAE any grade, patients with AEs ([1]; 20 mg (N = 6)): 2 (33) N (%) | Nausea, CTCAE any grade, patients with AEs ([1]; 20 mg (N = 6)): 1 (17) N (%) | Neutropenia, patients with CTCAE grade ≥3 event ([1]; 20 mg (N = 6)): 1 (17) N (%) | Pyrexia, CTCAE any grade, patients with AEs ([1]; 20 mg (N = 6)): 2 (33) N (%) | Rash, CTCAE any grade, patients with AEs ([1]; 20 mg (N = 6)): 2 (33) N (%) | Urinary tract infection, patients with CTCAE grade ≥3 event ([1]; 20 mg (N = 6)): 0 N (%) | Patients who withdrew from the study due to an AE ([1]; 20 mg dose cohort, grade 2 cystitis): one patient | Anorexia, patients with CTCAE grade ≥3 event ([1]; 25 mg (N = 6)): 1 (17) N (%) | Any grade ≥3 event, patients with CTCAE grade ≥3 event ([1]; 25 mg (N = 6)): 2 (33) N (%) | Constipation, CTCAE any grade, patients with AEs ([1]; 25 mg (N = 6)): 2 (33) N (%) | Constipation, patients with CTCAE grade ≥3 event ([1]; 25 mg (N = 6)): 1 (17) N (%) | Diarrhea, CTCAE any grade, patients with AEs ([1]; 25 mg (N = 6)): 2 (33) N (%) | Dizziness, CTCAE any grade, patients with AEs ([1]; 25 mg (N = 6)): 0 N (%) | Fatigue, CTCAE any grade, patients with AEs ([1]; 25 mg (N = 6)): 3 (50) N (%) | Fatigue, patients with CTCAE grade ≥3 event ([1]; 25 mg (N = 6)): 1 (17) N (%) | Febrile neutropenia, patients with CTCAE grade ≥3 event ([1]; 25 mg (N = 6)): 1 (17) N (%) | Insomnia, CTCAE any grade, patients with AEs ([1]; 25 mg (N = 6)): 1 (17) N (%) | Nasopharyngitis, CTCAE any grade, patients with AEs ([1]; 25 mg (N = 6)): 2 (33) N (%) | Nausea, CTCAE any grade, patients with AEs ([1]; 25 mg (N = 6)): 3 (50) N (%) | Neutropenia, patients with CTCAE grade ≥3 event ([1]; 25 mg (N = 6)): 0 N (%) | Pyrexia, CTCAE any grade, patients with AEs ([1]; 25 mg (N = 6)): 1 (17) N (%) | Rash, CTCAE any grade, patients with AEs ([1]; 25 mg (N = 6)): 0 N (%) | Urinary tract infection, patients with CTCAE grade ≥3 event ([1]; 25 mg (N = 6)): 1 (17) N (%) | Anorexia, patients with CTCAE grade ≥3 event ([1]; Total, all doses (N = 18)): 1 (6) N (%) | Any grade ≥3 event, patients with CTCAE grade ≥3 event ([1]; Total, all doses (N = 18)): 3 (17) N (%) | Constipation, CTCAE any grade, patients with AEs ([1]; Total, all doses (N = 18)): 4 (22) N (%) | Constipation, patients with CTCAE grade ≥3 event ([1]; Total, all doses (N = 18)): 1 (6) N (%) | Diarrhea, CTCAE any grade, patients with AEs ([1]; Total, all doses (N = 18)): 5 (28) N (%) | Dizziness, CTCAE any grade, patients with AEs ([1]; Total, all doses (N = 18)): 5 (28) N (%) | Fatigue, CTCAE any grade, patients with AEs ([1]; Total, all doses (N = 18)): 7 (39) N (%) | Fatigue, patients with CTCAE grade ≥3 event ([1]; Total, all doses (N = 18)): 1 (6) N (%) | Febrile neutropenia, patients with CTCAE grade ≥3 event ([1]; Total, all doses (N = 18)): 1 (6) N (%) | Insomnia, CTCAE any grade, patients with AEs ([1]; Total, all doses (N = 18)): 4 (22) N (%) | Nasopharyngitis, CTCAE any grade, patients with AEs ([1]; Total, all doses (N = 18)): 4 (22) N (%) | Nausea, CTCAE any grade, patients with AEs ([1]; Total, all doses (N = 18)): 7 (39) N (%) | Neutropenia, patients with CTCAE grade ≥3 event ([1]; Total, all doses (N = 18)): 1 (6) N (%) | Pyrexia, CTCAE any grade, patients with AEs ([1]; Total, all doses (N = 18)): 6 (33) N (%) | Rash, CTCAE any grade, patients with AEs ([1]; Total, all doses (N = 18)): 5 (28) N (%) | Urinary tract infection, patients with CTCAE grade ≥3 event ([1]; Total, all doses (N = 18)): 1 (6) N (%) | Deaths during the study ([1]; all doses 10-25 mg): no deaths | Patients reporting fatigue (AE) [1, 5]: 39% | Patients reporting nausea (AE) [1, 5]: 39% | Patients reporting pyrexia (AE) [1, 5]: 33% | Patients who experienced at least one AE [1, 5]: All patients | Patients who experienced CTCAE grade ≥3 events ([1]; all doses, 18 patients, one in 20 mg, two in 25 mg cohort): Three | Tolerability ([1]; doses up to 25 mg weekly): generally well tolerated | Maximum tolerated dose (MTD) [2]: not defined | Patients with complete or partial response ([3]; all doses): No patients | Patients with stable disease ≥8 weeks ([3]; all doses): five of 16 | Overall best response (RECIST) ([3]; all doses, stable disease defined as ≥8 weeks): stable disease | Duration of stable disease ([3]; patient with thymus cancer, 20 mg cohort): ≥ 12 weeks | Monoaster formation (proof of mechanism) ([4]; 25 mg, clinical setting): evidence of monoaster formation | Tolerability in Western patients ([4]; 25 mg): acceptable tolerability profile | Toxicity at 30 mg ([4]; 30 mg, parallel US study): experienced neutropenia | Recommended dose for further evaluation ([4]; parallel US study): 25 mg | Best objective tumor response in Western patients ([4]; weekly treatment): stable disease ≥12 weeks
